# Source: ChEMBL document CHEMBL5303300, “EUbOPEN Chemogenomics Library - Multiplex” (2023)
# “And” between values parts separate entries of the source, which are not always exact repeats. Equal entries are not always repeated.
# Tested on: HEK-293T
# Assay: Multiplex assay against HEK293T
# Type: toxicity, cell-based
# Conditions: human, number of replicates 2
# Outline: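 Imaging took place on a CQ1 microscope at 37°C and 5% CO2 once compound had been added to live cells stained at seeding with Hoechst33342, BioTracker Green Microtubule Cytoskeleton Dye, MitoTracker Red and Annexin V Alexa Fluor 680. CellPathfinder machine-learning gating classed cells as Hoechst high-intensity objects or normal cells, classed normal cells as having healthy, pyknosed or fragmented nuclei, and classed pyknosed cells as mitotic or apoptotic. Tubulin, mitochondrial-mass and membrane-permeability phenotypes are per cents of the healthy-nucleus cells.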
# [1] = 12 h, 1 µM, compound concentration 1 uM
# [2] = 12 h, 10 µM, compound concentration 10 uM
# [3] = 24 h, 1 µM, compound concentration 1 uM
# [4] = 24 h, 10 µM, compound concentration 10 uM
# [5] = 48 h, 1 µM, compound concentration 1 uM
# [6] = 48 h, 10 µM, compound concentration 10 uM
structure (smiles),measurement,setting,value
CCN1C(=O)N(c2c(F)c(OC)cc(OC)c2F)Cc2cnc3[nH]c(CN4CCOCC4)cc3c21 [PEMIGATINIB],Population Apoptotic (%),[1],58% and 63%
same,Population Fragmented Nuclei (%),[1],3%
same,Population Healthy Nuclei (%),[1],82% and 83%
same,Population Hoechst High Intensity Objects (%),[1],7% and 9%
same,Population Membrane Permeable-Phenotype (%),[1],3% and 0%
same,Population Mitochondria Different-Phenotype (%),[1],15% and 20%
same,Population Mitotic Cells (%),[1],41% and 36%
same,Population Normal (%),[1],92% and 90%
same,Population Pyknosed Nuclei (%),[1],13%
same,Population Tubulin-Different-Phenotype (%),[1],51% and 60%
same,Total Cell Count,[1],617 and 677
same,Population Apoptotic (%),[2],64% and 53%
same,Population Fragmented Nuclei (%),[2],4% and 2%
same,Population Healthy Nuclei (%),[2],83% and 87%
same,Population Hoechst High Intensity Objects (%),[2],12% and 8%
same,Population Membrane Permeable-Phenotype (%),[2],2%
same,Population Mitochondria Different-Phenotype (%),[2],31% and 18%
same,Population Mitotic Cells (%),[2],35% and 46%
same,Population Normal (%),[2],87% and 91%
same,Population Pyknosed Nuclei (%),[2],11% and 9%
same,Population Tubulin-Different-Phenotype (%),[2],77% and 68%
same,Total Cell Count,[2],550 and 620
same,Population Apoptotic (%),[3],41% and 56%
same,Population Fragmented Nuclei (%),[3],8% and 7%
same,Population Healthy Nuclei (%),[3],82% and 83%
same,Population Hoechst High Intensity Objects (%),[3],7% and 8%
same,Population Membrane Permeable-Phenotype (%),[3],3% and 1%
same,Population Mitochondria Different-Phenotype (%),[3],7% and 5%
same,Population Mitotic Cells (%),[3],58% and 43%
same,Population Normal (%),[3],92% and 91%
same,Population Pyknosed Nuclei (%),[3],9%
same,Population Tubulin-Different-Phenotype (%),[3],29% and 30%
same,Total Cell Count,[3],1042 and 1171
same,Population Apoptotic (%),[4],52% and 58%
same,Population Fragmented Nuclei (%),[4],4% and 5%
same,Population Healthy Nuclei (%),[4],86% and 89%
same,Population Hoechst High Intensity Objects (%),[4],12% and 11%
same,Population Membrane Permeable-Phenotype (%),[4],1%
same,Population Mitochondria Different-Phenotype (%),[4],19% and 16%
same,Population Mitotic Cells (%),[4],47% and 41%
same,Population Normal (%),[4],87% and 88%
same,Population Pyknosed Nuclei (%),[4],8% and 4%
same,Population Tubulin-Different-Phenotype (%),[4],71% and 61%
same,Total Cell Count,[4],678 and 726
same,Population Apoptotic (%),[5],17%
same,Population Fragmented Nuclei (%),[5],14% and 12%
same,Population Healthy Nuclei (%),[5],83% and 84%
same,Population Hoechst High Intensity Objects (%),[5],7% and 9%
same,Population Membrane Permeable-Phenotype (%),[5],6% and 2%
same,Population Mitochondria Different-Phenotype (%),[5],0%
same,Population Mitotic Cells (%),[5],82%
same,Population Normal (%),[5],92% and 90%
same,Population Pyknosed Nuclei (%),[5],2% and 3%
same,Population Tubulin-Different-Phenotype (%),[5],10% and 18%
same,Total Cell Count,[5],2805 and 2683
same,Population Apoptotic (%),[6],33% and 24%
same,Population Fragmented Nuclei (%),[6],9% and 10%
same,Population Healthy Nuclei (%),[6],87% and 86%
same,Population Hoechst High Intensity Objects (%),[6],13% and 12%
same,Population Membrane Permeable-Phenotype (%),[6],3% and 4%
same,Population Mitochondria Different-Phenotype (%),[6],2% and 4%
same,Population Mitotic Cells (%),[6],66% and 75%
same,Population Normal (%),[6],86% and 87%
same,Population Pyknosed Nuclei (%),[6],3%
same,Population Tubulin-Different-Phenotype (%),[6],55%
same,Total Cell Count,[6],1120 and 944
COc1ccc(F)c(F)c1C(=O)c1cnc(NC2CCN(S(C)(=O)=O)CC2)nc1N [RG-547],Population Apoptotic (%),[1],71% and 70%
same,Population Fragmented Nuclei (%),[1],1% and 3%
same,Population Healthy Nuclei (%),[1],86% and 87%
same,Population Hoechst High Intensity Objects (%),[1],8%
same,Population Membrane Permeable-Phenotype (%),[1],4%
same,Population Mitochondria Different-Phenotype (%),[1],21% and 18%
same,Population Mitotic Cells (%),[1],28% and 29%
same,Population Normal (%),[1],91%
same,Population Pyknosed Nuclei (%),[1],11% and 8%
same,Population Tubulin-Different-Phenotype (%),[1],57% and 48%
same,Total Cell Count,[1],469 and 554
same,Population Apoptotic (%),[2],62% and 82%
same,Population Fragmented Nuclei (%),[2],3% and 4%
same,Population Healthy Nuclei (%),[2],91% and 86%
same,Population Hoechst High Intensity Objects (%),[2],8% and 11%
same,Population Membrane Permeable-Phenotype (%),[2],2% and 1%
same,Population Mitochondria Different-Phenotype (%),[2],24% and 33%
same,Population Mitotic Cells (%),[2],37% and 17%
same,Population Normal (%),[2],91% and 88%
same,Population Pyknosed Nuclei (%),[2],5% and 8%
same,Population Tubulin-Different-Phenotype (%),[2],59% and 65%
same,Total Cell Count,[2],491 and 448
same,Population Apoptotic (%),[3],86% and 67%
same,Population Fragmented Nuclei (%),[3],3% and 5%
same,Population Healthy Nuclei (%),[3],90% and 87%
same,Population Hoechst High Intensity Objects (%),[3],5% and 7%
same,Population Membrane Permeable-Phenotype (%),[3],5% and 3%
same,Population Mitochondria Different-Phenotype (%),[3],8% and 9%
same,Population Mitotic Cells (%),[3],13% and 32%
same,Population Normal (%),[3],94% and 92%
same,Population Pyknosed Nuclei (%),[3],5% and 7%
same,Population Tubulin-Different-Phenotype (%),[3],33% and 37%
same,Total Cell Count,[3],670 and 592
same,Population Apoptotic (%),[4],63% and 66%
same,Population Fragmented Nuclei (%),[4],4% and 2%
same,Population Healthy Nuclei (%),[4],89% and 87%
same,Population Hoechst High Intensity Objects (%),[4],9% and 15%
same,Population Membrane Permeable-Phenotype (%),[4],0%
same,Population Mitochondria Different-Phenotype (%),[4],42% and 37%
same,Population Mitotic Cells (%),[4],36% and 33%
same,Population Normal (%),[4],90% and 84%
same,Population Pyknosed Nuclei (%),[4],6% and 9%
same,Population Tubulin-Different-Phenotype (%),[4],63% and 61%
same,Total Cell Count,[4],395 and 403
same,Population Apoptotic (%),[5],61% and 72%
same,Population Fragmented Nuclei (%),[5],11%
same,Population Healthy Nuclei (%),[5],86%
same,Population Hoechst High Intensity Objects (%),[5],5%
same,Population Membrane Permeable-Phenotype (%),[5],1% and 2%
same,Population Mitochondria Different-Phenotype (%),[5],2% and 4%
same,Population Mitotic Cells (%),[5],38% and 27%
same,Population Normal (%),[5],94%
same,Population Pyknosed Nuclei (%),[5],1%
same,Population Tubulin-Different-Phenotype (%),[5],24% and 25%
same,Total Cell Count,[5],841 and 644
same,Population Apoptotic (%),[6],73% and 80%
same,Population Fragmented Nuclei (%),[6],5%
same,Population Healthy Nuclei (%),[6],89% and 84%
same,Population Hoechst High Intensity Objects (%),[6],17% and 13%
same,Population Membrane Permeable-Phenotype (%),[6],0%
same,Population Mitochondria Different-Phenotype (%),[6],50% and 55%
same,Population Mitotic Cells (%),[6],26% and 20%
same,Population Normal (%),[6],82% and 86%
same,Population Pyknosed Nuclei (%),[6],5% and 10%
same,Population Tubulin-Different-Phenotype (%),[6],67% and 65%
same,Total Cell Count,[6],329 and 336
